According to ChEMBL document CHEMBL5705905, “Pharmacological targeting of kinases MST1 and MST2 augments tissue repair and regeneration” (Sci Transl Med, 2016):
Activity calls are given as the source filed them. The rule behind the calls is not given here.

Legend:
[1] = target: Phosphatidylinositol 4,5-bisphosphate 3-kinase catalytic subunit beta isoform (Homo sapiens) (UniProt P42338); test: Inhibition of PIK3CB (unknown origin) assessed as remaining activity at 1 uM by Kinome scan method relative to control
[2] = target: Serine/threonine-protein kinase PAK 4 (Homo sapiens) (UniProt O96013); test: Inhibition of PAK4 (unknown origin) assessed as remaining activity at 1 uM by Kinome scan method relative to control
[3] = target: NUAK family SNF1-like kinase 1 (Homo sapiens) (UniProt O60285); test: Inhibition of ARK5 (unknown origin) assessed as remaining activity at 1 uM by Kinome scan method relative to control
Summary of the method: (§1)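 Active-site-dependent competition-binding (KINOMEscan) panel of 468 kinases, test compound at 1 μM (from a 10 mM DMSO stock). Read-out is ctrl% = (test signal − positive control signal)/(negative control signal − positive control signal) × 100. DMSO is the negative control (100%) and a control compound is the positive control (0%). Lower ctrl% means tighter binding.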

[4] = target: Ribosomal protein S6 kinase alpha-6 (Homo sapiens) (UniProt Q9UK32); test: Inhibition of N-terminal kinase domain RSK4 (unknown origin) assessed as remaining activity at 1 uM by Kinome scan method relative to control
[5] = target: Serine/threonine-protein kinase D3 (Homo sapiens) (UniProt O94806); test: Inhibition of PRKD3 (unknown origin) assessed as remaining activity at 1 uM by Kinome scan method relative to control
[6] = target: cAMP-dependent protein kinase catalytic subunit beta (Homo sapiens) (UniProt P22694); test: Inhibition of PKAC-beta (unknown origin) assessed as remaining activity at 1 uM by Kinome scan method relative to control
[7] = target: Tyrosine-protein kinase ABL1 (Homo sapiens, UniProt P00519, M351T); test: Binding affinity to phosphorylated ABL1 M351T mutant (unknown origin) assessed as dissociation constant
[8] = target: Receptor tyrosine-protein kinase erbB-2 (Homo sapiens) (UniProt P04626); test: Inhibition of ERBB2 (unknown origin) assessed as remaining activity at 1 uM by Kinome scan method relative to control
Mus musculus [9] = test: Anti-colitis activity against DSS-induced mouse assessed as suppression in disease activity index at 1 mg/kg, ip administrated daily for over 1 to 21 days; type: functional, organism-based; details: time 1-21 day
Summary of the method: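 Colitis was induced in wild-type mice with DSS on days 1–7, with vehicle or 1 mg/kg daily (n = 12 per group). Disease activity index (diarrhea, rectal bleeding) was scored daily over days 1–21. Student's t test at each time point.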

Mus musculus [10] = test: Protection against APAP induced liver injury in mouse assessed as decrease in ALT level at 1 mg/kg, ip administered at 1.5 hrs in the presence of NAC; type: functional, organism-based; details: Serum
[11] = target: Mitogen-activated protein kinase kinase kinase kinase 1 (Homo sapiens) (UniProt Q92918); test: Inhibition of HPK1 (unknown origin) assessed as remaining activity at 1 uM by Kinome scan method relative to control
[12] = target: Serine/threonine-protein kinase PLK1 (Homo sapiens) (UniProt P53350); test: Inhibition of PLK1 (unknown origin) assessed as remaining activity at 1 uM by Kinome scan method relative to control
Mus musculus [13] = test: Protection against APAP induced liver injury in mouse assessed as increase in survival rate at 1 mg/kg, ip administered at 2.5 hrs in the presence of NAC […]; type: functional
Summary of the method: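 Wild-type mice given oral APAP 400 mg/kg, then i.p. vehicle, NAC 250 mg/kg, 1 mg/kg test agent, or NAC plus test agent at 1.5 or 2.5 h. Mortality was tracked with n = 10–11 per group, Mantel-Cox test. Separately, TUNEL was done on liver after 200 mg/kg APAP with treatment at 2.5 h.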

[14] = target: Mitogen-activated protein kinase kinase kinase kinase 2 (Homo sapiens) (UniProt Q12851); test: Inhibition of MAP4K2 (unknown origin) assessed as remaining activity at 1 uM by Kinome scan method relative to control
Mitogen-activated protein kinase kinase kinase kinase 2 (Homo sapiens), sequence (Q12851 whole entry): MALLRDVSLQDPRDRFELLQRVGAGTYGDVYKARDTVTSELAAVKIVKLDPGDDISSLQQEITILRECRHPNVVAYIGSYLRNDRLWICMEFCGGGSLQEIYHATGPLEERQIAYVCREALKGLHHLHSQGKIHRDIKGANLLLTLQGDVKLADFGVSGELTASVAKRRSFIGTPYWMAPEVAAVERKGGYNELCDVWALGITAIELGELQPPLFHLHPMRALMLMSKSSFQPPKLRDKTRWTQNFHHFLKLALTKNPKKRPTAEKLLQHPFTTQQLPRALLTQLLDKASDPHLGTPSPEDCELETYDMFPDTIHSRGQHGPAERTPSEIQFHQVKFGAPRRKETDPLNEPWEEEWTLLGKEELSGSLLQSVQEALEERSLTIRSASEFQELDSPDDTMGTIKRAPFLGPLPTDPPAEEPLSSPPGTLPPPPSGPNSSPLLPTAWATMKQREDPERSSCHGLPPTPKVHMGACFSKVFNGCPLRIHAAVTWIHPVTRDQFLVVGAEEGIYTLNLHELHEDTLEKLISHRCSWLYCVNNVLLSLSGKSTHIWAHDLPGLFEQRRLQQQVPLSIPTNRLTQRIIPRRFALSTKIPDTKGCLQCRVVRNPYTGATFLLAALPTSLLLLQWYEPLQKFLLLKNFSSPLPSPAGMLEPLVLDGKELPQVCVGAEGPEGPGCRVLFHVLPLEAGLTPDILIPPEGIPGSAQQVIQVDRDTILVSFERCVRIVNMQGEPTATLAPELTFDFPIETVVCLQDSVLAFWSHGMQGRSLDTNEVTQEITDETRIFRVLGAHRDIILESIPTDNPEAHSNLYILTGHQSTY

Mus musculus [15] = test: Protection against duct ligation-induced mouse assessed as low dead cells at 1 mg/kg, ip administration daily for 10 days by TUNEL staining; type: functional, organism-based; details: Liver, time 10.0 day
[16] = target: Protein-tyrosine kinase 2-beta (Homo sapiens) (UniProt Q14289); test: Inhibition of PYK2 (unknown origin) assessed as remaining activity at 1 uM by Kinome scan method relative to control
Protein-tyrosine kinase 2-beta (Homo sapiens), sequence (Q14289 whole entry, looked up): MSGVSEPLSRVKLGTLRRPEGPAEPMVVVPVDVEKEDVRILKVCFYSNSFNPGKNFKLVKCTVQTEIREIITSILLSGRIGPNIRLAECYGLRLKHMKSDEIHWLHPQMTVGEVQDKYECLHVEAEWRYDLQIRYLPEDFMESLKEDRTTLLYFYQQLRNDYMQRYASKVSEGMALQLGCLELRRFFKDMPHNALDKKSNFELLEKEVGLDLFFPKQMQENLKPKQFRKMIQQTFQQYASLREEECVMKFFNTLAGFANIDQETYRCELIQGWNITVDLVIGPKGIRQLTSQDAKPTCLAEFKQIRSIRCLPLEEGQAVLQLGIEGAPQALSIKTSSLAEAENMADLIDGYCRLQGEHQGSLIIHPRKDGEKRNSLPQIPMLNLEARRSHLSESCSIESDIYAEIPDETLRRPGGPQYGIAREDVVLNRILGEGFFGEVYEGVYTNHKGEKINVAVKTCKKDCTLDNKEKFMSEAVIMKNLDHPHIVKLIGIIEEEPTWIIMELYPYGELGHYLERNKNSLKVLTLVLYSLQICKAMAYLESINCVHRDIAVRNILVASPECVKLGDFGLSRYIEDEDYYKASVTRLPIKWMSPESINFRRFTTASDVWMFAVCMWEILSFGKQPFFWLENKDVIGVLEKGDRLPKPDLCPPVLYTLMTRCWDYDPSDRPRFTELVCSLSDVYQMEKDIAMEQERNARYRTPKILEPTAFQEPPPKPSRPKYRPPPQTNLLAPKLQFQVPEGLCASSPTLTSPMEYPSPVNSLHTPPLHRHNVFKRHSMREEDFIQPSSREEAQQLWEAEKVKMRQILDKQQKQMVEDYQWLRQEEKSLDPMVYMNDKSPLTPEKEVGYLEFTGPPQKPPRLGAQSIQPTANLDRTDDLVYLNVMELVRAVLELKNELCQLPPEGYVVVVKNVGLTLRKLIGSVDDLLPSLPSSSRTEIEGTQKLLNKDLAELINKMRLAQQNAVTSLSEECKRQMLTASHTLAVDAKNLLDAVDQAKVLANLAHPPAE

Mus musculus [17] = test: Protection against human hepatocyte transplanted FRG mouse assessed as increase in FAH level at 1 mg/kg, ip administrated once a daily for 28 days by H&E staining based immunohistochemical analysis; type: functional, organism-based; details: Liver, time 28.0 day
[18] = target: Eukaryotic translation initiation factor 2-alpha kinase 1 (Homo sapiens) (UniProt Q9BQI3); test: Inhibition of EIF2AK1 (unknown origin) assessed as remaining activity at 1 uM by Kinome scan method relative to control
[19] = target: Bone morphogenetic protein receptor type-1A (Homo sapiens) (UniProt P36894); test: Inhibition of BMPR1A (unknown origin) assessed as remaining activity at 1 uM by Kinome scan method relative to control; summary of the method: as §1
[20] = target: Protein kinase C eta type (Homo sapiens) (UniProt P24723); test: Inhibition of PRKCH (unknown origin) assessed as remaining activity at 1 uM by Kinome scan method relative to control
Protein kinase C eta type (Homo sapiens), sequence (P24723 whole entry, canonical isoform): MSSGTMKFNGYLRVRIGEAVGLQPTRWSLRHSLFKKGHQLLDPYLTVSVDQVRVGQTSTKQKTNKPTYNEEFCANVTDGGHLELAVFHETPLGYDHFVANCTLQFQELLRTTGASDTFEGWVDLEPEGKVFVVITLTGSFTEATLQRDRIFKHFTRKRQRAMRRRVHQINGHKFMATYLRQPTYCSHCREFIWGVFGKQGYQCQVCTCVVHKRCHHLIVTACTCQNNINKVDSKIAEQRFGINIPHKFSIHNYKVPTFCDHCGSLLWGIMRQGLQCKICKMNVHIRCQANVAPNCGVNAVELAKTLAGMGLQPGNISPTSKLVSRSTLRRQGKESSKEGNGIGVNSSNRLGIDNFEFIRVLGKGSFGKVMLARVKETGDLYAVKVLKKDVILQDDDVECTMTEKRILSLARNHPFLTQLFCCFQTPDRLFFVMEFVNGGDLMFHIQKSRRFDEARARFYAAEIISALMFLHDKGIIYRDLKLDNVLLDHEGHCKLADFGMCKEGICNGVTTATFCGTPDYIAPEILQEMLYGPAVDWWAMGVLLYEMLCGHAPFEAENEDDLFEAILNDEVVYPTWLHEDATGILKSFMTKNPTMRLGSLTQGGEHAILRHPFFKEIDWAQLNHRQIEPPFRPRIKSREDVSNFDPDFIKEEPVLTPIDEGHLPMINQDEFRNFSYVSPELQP

[21] = target: Phosphatidylinositol 4,5-bisphosphate 3-kinase catalytic subunit gamma isoform (Homo sapiens, UniProt P48736); test: Inhibition of PIK3CG (unknown origin) in presence of ATP by enzymatic assay
Phosphatidylinositol 4,5-bisphosphate 3-kinase catalytic subunit gamma isoform, sequence (P48736 whole entry, the tested form may be a part, canonical isoform): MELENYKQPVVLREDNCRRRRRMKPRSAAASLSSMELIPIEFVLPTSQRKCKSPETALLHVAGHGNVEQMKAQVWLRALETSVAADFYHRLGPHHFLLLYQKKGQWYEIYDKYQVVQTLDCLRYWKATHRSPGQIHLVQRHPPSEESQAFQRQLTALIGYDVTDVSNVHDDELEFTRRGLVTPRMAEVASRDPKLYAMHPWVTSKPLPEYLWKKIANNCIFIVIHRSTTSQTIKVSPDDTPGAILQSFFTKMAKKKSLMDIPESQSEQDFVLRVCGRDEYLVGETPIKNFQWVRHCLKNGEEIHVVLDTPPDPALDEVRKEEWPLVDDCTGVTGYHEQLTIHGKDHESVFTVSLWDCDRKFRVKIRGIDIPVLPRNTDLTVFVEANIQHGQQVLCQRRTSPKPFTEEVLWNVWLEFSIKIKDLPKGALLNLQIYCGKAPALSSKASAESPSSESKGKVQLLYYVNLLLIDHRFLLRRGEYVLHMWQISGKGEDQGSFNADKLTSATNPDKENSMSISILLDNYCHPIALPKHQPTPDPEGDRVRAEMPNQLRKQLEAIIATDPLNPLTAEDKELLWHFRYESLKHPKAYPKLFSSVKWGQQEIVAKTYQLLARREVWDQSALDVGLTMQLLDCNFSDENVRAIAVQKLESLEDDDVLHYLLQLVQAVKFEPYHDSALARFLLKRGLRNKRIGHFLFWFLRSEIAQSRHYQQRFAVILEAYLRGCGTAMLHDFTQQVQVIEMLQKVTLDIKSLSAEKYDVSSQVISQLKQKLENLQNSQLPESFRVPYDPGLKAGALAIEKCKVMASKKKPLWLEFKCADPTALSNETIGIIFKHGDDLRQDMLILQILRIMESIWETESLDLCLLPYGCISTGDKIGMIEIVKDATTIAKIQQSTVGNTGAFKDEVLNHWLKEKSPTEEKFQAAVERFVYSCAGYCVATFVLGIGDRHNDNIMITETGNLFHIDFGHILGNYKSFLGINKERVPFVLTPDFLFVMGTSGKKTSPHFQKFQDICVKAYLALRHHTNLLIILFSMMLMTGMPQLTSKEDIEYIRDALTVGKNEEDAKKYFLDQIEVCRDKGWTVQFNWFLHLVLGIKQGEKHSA

[22] = target: Ribosomal protein S6 kinase alpha-3 (Homo sapiens) (UniProt P51812); test: Inhibition of C-terminal kinase domain RSK2 (unknown origin) assessed as remaining activity at 1 uM by Kinome scan method relative to control; summary of the method: as §1
[23] = system: Phosphatidylinositol 4,5-bisphosphate 3-kinase catalytic subunit alpha isoform (Homo sapiens), P42336 [I800L]; test: Inhibition of PIK3CA I800L mutant (unknown origin) assessed as remaining activity at 1 uM by Kinome scan method relative to control
[24] = target: Tyrosine-protein kinase JAK1 (Homo sapiens, UniProt P23458); test: Binding affinity to JAK1 JH2domain-pseudokinase (unknown origin) assessed as dissociation constant
[25] = target: Ephrin type-A receptor 6 (Homo sapiens) (UniProt Q9UF33); test: Inhibition of EPHA6 (unknown origin) assessed as remaining activity at 1 uM by Kinome scan method relative to control
[26] = target: Serine/threonine-protein kinase TAO1 (Homo sapiens, UniProt Q7L7X3); test: Inhibition of TAOK1 (unknown origin) in presence of ATP by enzymatic assay
Serine/threonine-protein kinase TAO1, sequence (Q7L7X3 whole entry): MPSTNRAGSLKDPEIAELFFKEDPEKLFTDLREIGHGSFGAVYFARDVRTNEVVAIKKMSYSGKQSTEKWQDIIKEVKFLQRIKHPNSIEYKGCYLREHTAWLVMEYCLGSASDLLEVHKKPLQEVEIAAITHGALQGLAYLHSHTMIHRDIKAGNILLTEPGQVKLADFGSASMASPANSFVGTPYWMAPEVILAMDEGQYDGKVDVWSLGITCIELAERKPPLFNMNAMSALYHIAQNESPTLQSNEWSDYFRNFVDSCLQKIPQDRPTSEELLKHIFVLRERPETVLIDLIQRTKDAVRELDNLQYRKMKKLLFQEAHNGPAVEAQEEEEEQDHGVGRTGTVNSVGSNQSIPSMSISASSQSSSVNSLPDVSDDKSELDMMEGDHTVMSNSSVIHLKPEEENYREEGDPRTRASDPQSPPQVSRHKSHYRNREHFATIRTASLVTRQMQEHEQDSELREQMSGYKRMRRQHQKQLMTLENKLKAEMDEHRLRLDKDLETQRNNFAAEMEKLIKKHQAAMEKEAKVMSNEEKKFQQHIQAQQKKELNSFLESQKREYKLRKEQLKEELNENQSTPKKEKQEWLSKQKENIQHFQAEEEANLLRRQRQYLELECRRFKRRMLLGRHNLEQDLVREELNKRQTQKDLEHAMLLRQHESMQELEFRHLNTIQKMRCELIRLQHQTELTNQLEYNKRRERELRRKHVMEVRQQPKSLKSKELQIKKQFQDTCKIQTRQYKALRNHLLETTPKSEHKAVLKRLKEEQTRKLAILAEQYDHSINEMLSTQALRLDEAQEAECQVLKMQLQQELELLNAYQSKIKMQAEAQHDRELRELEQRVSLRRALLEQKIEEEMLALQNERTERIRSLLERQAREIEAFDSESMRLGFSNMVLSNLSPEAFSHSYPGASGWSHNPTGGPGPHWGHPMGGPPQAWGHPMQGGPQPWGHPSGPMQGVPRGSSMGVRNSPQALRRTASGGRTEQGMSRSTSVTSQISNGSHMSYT

Aurora kinase B = Aurora kinase B (Homo sapiens, UniProt Q96GD4); test: Inhibition of AURKB (unknown origin) in presence of ATP by enzymatic assay
Aurora kinase B, sequence (Q96GD4 whole entry): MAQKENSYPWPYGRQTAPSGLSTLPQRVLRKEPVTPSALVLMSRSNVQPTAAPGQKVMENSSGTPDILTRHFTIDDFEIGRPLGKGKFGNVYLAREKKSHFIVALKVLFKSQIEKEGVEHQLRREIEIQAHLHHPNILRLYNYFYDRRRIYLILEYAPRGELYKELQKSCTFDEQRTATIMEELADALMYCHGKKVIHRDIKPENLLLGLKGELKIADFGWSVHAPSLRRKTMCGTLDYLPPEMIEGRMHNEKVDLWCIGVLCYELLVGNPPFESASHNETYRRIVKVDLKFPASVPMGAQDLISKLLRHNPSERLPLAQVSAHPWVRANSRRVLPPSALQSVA

CN1C(=O)c2sccc2N(C)c2nc(Nc3ccc(S(N)(=O)=O)cc3)ncc21
Activity [1]: 72% | Activity [2]: 86% | Activity [3]: 96% | Activity [4]: 66% | Activity [5]: 65% | Activity [6]: 80% | Kd [7]: 42 nM | Activity [8]: 100% | Activity (Mus musculus [9]): Active | Activity (Mus musculus [10]): Active | Activity [11]: 79% | Activity [12]: 70% | Activity (Mus musculus [13]): ~40% | Activity [14]: 77% | Activity (Mus musculus [15]): Active | Activity [16]: 98% | Activity (Mus musculus [17]): Active | Activity [18]: 94% | Activity [19]: 70% | Activity [20]: 100% | IC50 [21]: 38.4 nM | Activity [22]: 66% | Activity [23]: 23% | Kd [24]: 22 nM | Activity [25]: 99% | IC50 [26]: 165 nM | IC50 (Aurora kinase B): 19.1 nM
